Assay outcomes as filed in PubChem BioAssay.
MrgX1 allo act: allosterically activates human MrgX1 receptor signaling. 0.63% of 310,000 active. B-score at 10 µM. AID 588675. Q96LB2. MrgX1-HEK293, Fluo-4 calcium flux, FDSS; stronger effect = higher value;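 active = plate-corrected calcium response at least 3 library SD above typical, normal starting fluorescence, not activating the receptor alone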;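 also: compound read alongside a low EC10 to EC30 dose of BAM8-22 agonist; peak minus trough fluorescence over baseline measured at the second addition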
Target sequence (Q96LB2 whole entry, looked up): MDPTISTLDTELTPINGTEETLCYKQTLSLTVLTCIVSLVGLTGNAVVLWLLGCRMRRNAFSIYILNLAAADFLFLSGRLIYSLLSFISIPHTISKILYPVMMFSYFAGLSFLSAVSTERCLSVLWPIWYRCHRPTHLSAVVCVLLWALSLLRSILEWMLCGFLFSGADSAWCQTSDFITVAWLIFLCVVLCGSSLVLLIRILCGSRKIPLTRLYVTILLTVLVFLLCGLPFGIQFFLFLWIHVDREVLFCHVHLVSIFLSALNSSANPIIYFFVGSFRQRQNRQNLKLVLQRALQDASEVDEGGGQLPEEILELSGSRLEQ
RGS4 act: RGS4 potentiation or activation | HEK293 M3R/inducible RGS4, carbachol calcium flux Fluo4; stronger effect = lower value | B-score at 10 µM | 0.92% of 310,000 active | AID 463111;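 active = B-score of the integrated calcium signal more than 4 SD below the library mean, with starting fluorescence not abnormally high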;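 also: negative B-score means reduced calcium response which marks RGS4 activation or potentiation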
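Material: M3R-expressing HEK293 line, RGS4 induced by doxycycline | Schedule: Overnight RGS4 induction, 30 min dye load 37 °C, 20 min compound RT | Measured by: Fluo4 fluorescence kinetic imaging of calcium | Read-out: Integrated calcium ratio converted to B score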
MrgX1 antag: blocks BAM8-22 activation of human MrgX1 receptor. Q96LB2. MRGX1-HEK293 calcium flux, Fluo-4, BAM8-22 antagonism; stronger effect = lower value. B-score at 10 µM. 1.3% of 310,000 active;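 active = calcium-response B-score plate-corrected more than 3 library SD below zero, starting fluorescence within 5 deviations, no agonist response on first addition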;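 also: peak minus trough fluorescence over baseline after final BAM8-22 challenge near maximal dose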
RGS4 block: inhibitors of human RGS4 | P49798 | HEK293 M3R/RGS4 inducible, Fluo-4 calcium flux; stronger effect = higher value; triggered by carbachol at its EC20 | B-score at 10 µM | 0.45% of 310,000 active;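 active = B-score, a plate-corrected calcium signal, over three deviations above library mean, with baseline fluorescence within five deviations of library mean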;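 also: RGS4 expression induced by doxycycline in cells with stable M3 receptor; B-score is computed from the integrated fluorescence ratio over baseline after carbachol; higher B-score means a larger calcium signal and so more RGS4 inhibition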
Target sequence (P49798 whole entry, looked up): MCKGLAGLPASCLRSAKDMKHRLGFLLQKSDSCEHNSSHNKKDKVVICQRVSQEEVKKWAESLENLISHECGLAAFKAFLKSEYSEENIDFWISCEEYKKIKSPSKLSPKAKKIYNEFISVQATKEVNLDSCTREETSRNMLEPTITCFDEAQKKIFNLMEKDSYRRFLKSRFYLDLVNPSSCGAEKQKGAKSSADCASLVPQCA
MrgX1 agonist: human MrgX1 receptor agonism, primary screen; Q96LB2; MrgX1-HEK293 cells, Fluo-4 calcium fluorescence, agonist mode; stronger effect = higher value; B-score at 10 µM; 0.44% of 310,000 active; AID 588627;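 active = calcium response B-score plate-corrected fluorescence ratio at least 3 library SD, with starting fluorescence B-score inside 5 SD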
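Material: MrgX1-expressing HEK293 cells; input: 15,000 cells per well; doses: test compound given as first of three sequential additions; schedule: overnight plating before 1 h dye loading; technique: Fluo-4 NW calcium-flux fluorescence, kinetic read; evaluation: baseline-normalised fluorescence change ratio, B-scored; control set: plate-wise positive and negative controls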
RGS4 block valid: validation of RGS4 inhibitors. 65% of 1,700 active. shares compounds with RGS4 block. AID 492999. calcium response, % at 10 µM. HEK293 M3R/RGS4, carbachol calcium Fluo-4 fluorescence; carbachol added at its EC20; 0 = buffer wells, 100 = carbachol control;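 active = duplicate-averaged calcium response above the buffer-only control mean plus 5 SD of those controls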;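 also: integrated fluorescence ratio F max minus min over baseline F0; higher response in RGS4-induced cells means RGS4 inhibition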
RGS4 uninduced: non-induced cell nonspecific activity of RGS4 inhibitors; activity (percent), % at 10 µM; HEK293 M3R non-induced, carbachol calcium Fluo-4; submaximal (EC20) carbachol stimulus; buffer wells 0%, carbachol control wells 100%; shares compounds with RGS4 block; 20% of 1,900 active; call rule not given here;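 also: RGS4 induction absent so cells express M3R without RGS4; higher means more calcium signal and flags a non-specific hit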
RGS4 inh ctr2: second counter-screen for RGS4 inhibitors: non-induced cells without carbachol; shares compounds with RGS4 block; HEK293 M3R/RGS4 non-induced, Fluo-4 calcium, no carbachol; normalised: buffer wells 0%, carbachol wells 100%; calcium response (agonist-mode artifact), % at 10 µM; 22% of 1,900 active; AID 493001;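 active = duplicate-averaged calcium rise in uninduced cells above buffer wells' mean plus 5 SD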
MrgX1 ag reconf: reconfirmed activator of human MrgX1 receptor signaling | MrgX1-HEK293, Fluo-4 calcium fluorescence, FDSS | shares compounds with MrgX1 agonist | 78% of 600 active | activation, % at 10 µM;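 active = calcium signal rise, corrected for plate position, at least 3 library SD high, with starting brightness within 5 such deviations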
MrgX1 PAM conf: reconfirmed allosteric activator of human MrgX1 receptor. shares compounds with MrgX1 allo act. MrgX1-HEK293, Fluo-4 calcium fluorescence, FDSS. activation (ratio percentage), % at 10 µM. 13% of 1,200 active;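 active = ratio at least 3 SD above the weak peptide control, stable starting fluorescence, no direct agonism earlier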;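 also: compound followed by low BAM8-22 agonist challenge near EC20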
HEK293 Ca flux: MrgX1 antagonist counter-screen hit in parental HEK293 cells; 2% of 4,000 active; fluorescence ratio F(max-min)/F0 at 10 µM; shares compounds with MrgX1 antag; Fluo-4 calcium fluorescence, FDSS;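 active = duplicate-averaged calcium fluorescence ratio at least three times the standard deviation of buffer wells, a nonspecific response in parental cells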
HEK293 Ca counter: MrgX1 allosteric activator counter-screen hit in parental HEK293 cells; shares compounds with MrgX1 antag; parental HEK293 calcium flux, Fluo-4 fluorescence ratio; stronger effect = higher value; fluorescence ratio F(max-min)/F0 at 10 µM; 0.4% of 4,000 active;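 active = calcium fluorescence ratio, averaged over duplicates, at least 3 SD of the buffer-well ratio, meaning a nonspecific response in receptor-free cells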;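 also: untransfected parental HEK293 lacking MrgX1 used as counterscreen for MrgX1 allosteric activators; fluorescence change taken during the second addition on a kinetic imager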
HEK293 Ca cntr2: activity in parental HEK293 cells lacking MrgX1 receptor; shares compounds with MrgX1 antag; Fluo-4 calcium fluorescence (FDSS); stronger effect = higher value; fluorescence ratio F(max-min)/F0 at 10 µM; 8.7% of 4,000 active; AID 624115;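 active = calcium fluorescence ratio at least three times the spread of buffer wells, meaning a non-specific response in parental cells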
* = called active by the depositor; i = inactive; x = no result shown. A selection: hits, their analogues and other compounds. The true share with any hit is near 3.5%.

SMILES	MrgX1 allo act	RGS4 act	MrgX1 antag	RGS4 block	MrgX1 agonist	RGS4 block valid	RGS4 uninduced	RGS4 inh ctr2	others
Cc1cc2nc3ccc(N(C)C)cc3nc2cc1N	i	i	i	i	26*	x	x	x	MrgX1 ag reconf=259%*;HEK293 Ca flux=i;HEK293 Ca counter=i;HEK293 Ca cntr2=i
COc1ccc(-n2nc3c(c2NC(=O)c2ccc(S(=O)(=O)N4CCOCC4)cc2)CS(=O)(=O)C3)cc1	i	i	i	i	i	x	x	x
O=C(NCCC1CCCCN1S(=O)(=O)c1ccccc1)C(=O)NCc1ccc(F)cc1 (configuration not stated)	i	i	i	i	i	x	x	x
CCOC(=O)C1CCCN(C(=O)c2cnn3c(C(F)(F)F)cc(-c4ccccc4)nc23)C1 (configuration not stated)	i	i	i	i	i	x	x	x
CCOC(=O)c1sc2cc([N+](=O)[O-])cc(SCCO)c2c1N	i	i	i	i	i	x	x	x
COc1cc(/C=C2/C(=O)NN(c3ccc(Cl)cc3)C2=O)ccc1OC(=O)c1ccco1	i	i	i	i	i	x	i	8.5%*
N#C/C(=C/c1ccc(N2CCCCCC2)o1)c1cccc(F)c1	i	i	i	i	i	x	x	x
COc1ccc(CC2SC(N)=NC2=O)cc1 (configuration not stated)	i	i	i	i	i	x	x	x
Cc1ccc(Oc2ncccc2C(=O)NCC(=O)O)cc1	i	i	i	i	i	x	x	x
Cc1ccc(S(C)(=O)=N/C=C2\C(=O)c3sccc3N(C)S2(=O)=O)cc1 (configuration not stated)	i	i	i	6.4*	i	7.5%*	i	i
COc1ccc(OC)c(NC(=O)Nc2cc(C(=O)O)ccc2C)c1	i	i	i	i	i	x	x	x
CSc1nc(N(CCO)CCO)c2sc3nc(-c4ccco4)c4c(c3c2n1)CCC4	x	i	x	i	x	i	i	i
COc1ccc(-n2c(CNc3ccc(C)cc3)nnc2SCc2ccccc2)cc1	i	i	i	i	i	x	i	i
CCCCCC(=O)Nc1ccc(C(=O)COC(=O)CN2C(=O)NC3(CCCC3)C2=O)cc1	i	i	i	i	i	x	x	x
OC(CCN1CCCCC1)(c1ccccc1)C1CCCCC1 (configuration not stated)	i	i	i	i	i	x	x	x
COc1ccccc1C(CNC(=O)c1cccc(S(=O)(=O)Nc2ccc(C)cc2)c1)N1CCCC1 (configuration not stated)	i	i	i	i	i	x	x	x
CCOC(=O)c1c(C)[nH]c(C(=O)CN2C(=O)NC(CC)(c3ccccc3)C2=O)c1C (configuration not stated)	i	i	i	i	i	x	x	x
CCCOc1ccc(C(=O)CCNC(Cc2c[nH]c3ccccc23)C(=O)O)cc1 (configuration not stated)	i	i	i	6.7*	i	10%*	46%*	27%*
CCN(Cc1ccccc1)C(c1cccs1)c1nnnn1C1CCCCC1 (configuration not stated)	i	i	i	i	i	x	x	x
N#CC1(Nc2cccc(Br)c2)C(=O)Nc2ccccc21 (configuration not stated)	i	i	i	10*	54*	44%*	30%*	76%*	MrgX1 ag reconf=195%*;HEK293 Ca flux=i;HEK293 Ca counter=i;HEK293 Ca cntr2=49*
O=C(NCc1cccs1)C(=O)NCC1OCCCN1S(=O)(=O)c1ccccc1 (configuration not stated)	i	i	i	i	i	x	x	x
CC(Oc1cc2oc(=O)c3c(c2cc1Cl)CCCC3)C(=O)NCc1cccnc1 (configuration not stated)	i	i	i	i	i	x	x	x
COc1ccc(C(=O)CCS(=O)(=O)c2ccc(F)cc2)cc1OC	i	i	i	36*	31*	168%*	28%*	15%*	MrgX1 ag reconf=141%*;HEK293 Ca flux=i;HEK293 Ca counter=i;HEK293 Ca cntr2=i
CCOc1cc(/C=C2\C(=O)ON=C2c2ccccc2)cc(Br)c1O	i	i	i	i	83*	i	i	322%*	MrgX1 ag reconf=i;HEK293 Ca flux=i;HEK293 Ca counter=i;HEK293 Ca cntr2=i
Cc1ccc(-c2ccc(/C=C3\C(=O)ON=C3c3ccccc3)o2)c([N+](=O)[O-])c1	i	i	-6.3*	12*	i	i	i	14%*
SMILES	MrgX1 allo act	RGS4 act	MrgX1 antag	RGS4 block	MrgX1 agonist	RGS4 block valid	RGS4 uninduced	RGS4 inh ctr2	others
COc1cc(C=C2C(=O)OC(c3ccccc3)OC2=O)cc(Br)c1O (configuration not stated)	i	i	i	i	i	x	x	x
Cc1ccc(S(=O)(=O)N(CC(=O)Nc2cccc(C)c2C)C(=O)N2CCN(C)CC2)cc1	x	i	x	i	x	x	x	x
Cc1ccccc1Nc1nc(N)nc(-c2oc3ccccc3c2C)n1	47*	i	i	6*	i	27%*	42%*	i	MrgX1 PAM conf=33%*;HEK293 Ca flux=i;HEK293 Ca counter=i;HEK293 Ca cntr2=i
N#Cc1c(OCC(=O)c2ccccc2)nc2c(c1-c1ccco1)CCc1ccccc1-2	i	i	i	i	i	x	x	x
COc1cc(/C=C2\C(=O)ON=C2c2ccccc2)cc(Br)c1O	i	i	i	4.7*	78*	9.5%*	i	281%*	MrgX1 ag reconf=i;HEK293 Ca flux=i;HEK293 Ca counter=i;HEK293 Ca cntr2=i
COc1cc(/C=C2/C(=O)NN(c3cccc(Cl)c3)C2=O)cc(OC)c1O	i	i	i	i	79*	x	i	106%*	MrgX1 ag reconf=421%*;HEK293 Ca flux=i;HEK293 Ca counter=i;HEK293 Ca cntr2=84*
COC(=O)c1cc(=O)n(Cc2ccco2)c(=Nc2ccc(F)c(Cl)c2)s1	i	i	i	i	i	x	i	i
O=C(CC1CCCCC1)c1c(O)c2ccccc2oc1=O	i	i	i	i	87*	x	x	x	MrgX1 ag reconf=428%*;HEK293 Ca flux=i;HEK293 Ca counter=i;HEK293 Ca cntr2=92*
